{
  "source": "ChEMBL document CHEMBL3244336",
  "about": "“Antitumor agents. 1. 1,4-Bis[(aminoalkyl)amino]-9,10-anthracenediones” (J Med Chem, 1979)",
  "key": {"[1]": {"tested_on": "P388", "assay": "Antitumor activity against mouse P388 cells allografted in mouse assessed as increase of median life span at 50 mg/kg, ip on day 1, 5 and 9 measured up to 60 days relative to control", "type": "functional", "conditions": "route intraperitoneal", "procedure,_shortened": "(§1)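 BDF1 or CDF1 mice inoculated ip with ascitic P388 leukemia cells. Dosing ip on days 1, 5 and 9. Deaths recorded for 60 days; % increase in median life span over controls. \"Cures\" are survivors/total at 60 days.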"}, "[2]": {"tested_on": "B16", "assay": "Antitumor activity against mouse B16 cells allografted in BDF1 mouse assessed as increase of median life span at 25 mg/kg, ip on day 1 to 9 measured up to 80 days relative to control", "type": "functional", "conditions": "route intraperitoneal", "procedure,_shortened": "(§2)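 BDF1 mice implanted ip with a homogenate from 0.05 g of B16 tumor. Test agent given ip on days 1-9. Deaths recorded for 80 days. Result is % increase in median life span over untreated controls. \"Cures\" are survivors/total at 80 days.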"}, "[3]": {"tested_on": "B16", "assay": "Antitumor activity against mouse B16 cells allografted in BDF1 mouse assessed as disease cure at 25 mg/kg, ip on day 1 to 9 measured up to 80 days", "type": "functional, organism-based", "set-up": "dose 25 mg/kg", "procedure,_shortened": "(§3)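 BDF1 mice implanted ip with homogenate from 0.05 g of B16 tumor, then dosed ip on days 1-9. Deaths recorded for 80 days; \"cures\" scored as survivors/total at 80 days.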"}, "[4]": {"tested_on": "P388", "assay": "Antitumor activity against mouse P388 cells allografted in mouse assessed as disease cure at 250 mg/kg, ip on day 1, 5 and 9 measured up to 60 days", "type": "functional, organism-based", "set-up": "dose 250 mg/kg", "procedure,_shortened": "(§4)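 BDF1 or CDF1 mice inoculated ip with ascitic P388 leukemia cells, dosed ip on days 1, 5 and 9. Deaths recorded for 60 days; \"cures\" taken as number of survivors/total at 60 days.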"}, "[5]": {"tested_on": "P388", "assay": "Antitumor activity against mouse P388 cells allografted in mouse assessed as increase of median life span at 250 mg/kg, ip on day 1, 5 and 9 measured up to 60 days relative to control", "type": "functional", "conditions": "route intraperitoneal", "procedure,_shortened": "as §1"}, "[6]": {"tested_on": "B16", "assay": "Antitumor activity against mouse B16 cells allografted in BDF1 mouse assessed as increase of median life span at 100 mg/kg, ip on day 1 to 9 measured up to 80 days relative to control", "type": "functional", "conditions": "route intraperitoneal", "procedure,_shortened": "as §2"}, "[7]": {"tested_on": "P388", "assay": "Antitumor activity against mouse P388 cells allografted in mouse assessed as increase of median life span at 200 mg/kg, ip on day 1, 5 and 9 measured up to 60 days relative to control", "type": "functional", "conditions": "route intraperitoneal", "procedure,_shortened": "as §1"}, "[8]": {"assay": "Toxicity in […] assessed as maximum tolerated dose administered as single dose", "type": "organism-based, P388", "conditions": "mouse, in vivo, ip"}, "[9]": {"assay": "Toxicity in […] assessed as maximum tolerated dose administered as once each 4 days for 3 total injection", "type": "organism-based, P388", "conditions": "mouse, in vivo, ip"}, "[10]": {"tested_on": "P388", "assay": "Antitumor activity against mouse P388 cells allografted in mouse assessed as increase of median life span at 5 mg/kg, ip on day 1, 5 and 9 measured up to 60 days relative to control", "type": "functional", "conditions": "route intraperitoneal", "procedure,_shortened": "as §1"}, "[11]": {"tested_on": "P388", "assay": "Antitumor activity against mouse P388 cells allografted in ip dosed mouse assessed as minimum effective dose administered as single dose", "type": "functional", "conditions": "read-out: MED", "procedure,_shortened": "(§5)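 Drug given ip to P388 tumor-bearing mice, either once as a single dose or once each 4 days for three injections. Minimum effective dose defined as the dose giving 40% increase in life span over control, read from regression lines of log dose-response data.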"}, "[12]": {"tested_on": "P388", "assay": "Antitumor activity against mouse P388 cells allografted in ip dosed mouse assessed as minimum effective dose administered as once each 4 days for 3 total injection", "type": "functional", "conditions": "96 h, read-out: MED", "procedure,_shortened": "as §5"}, "[13]": {"tested_on": "B16", "assay": "Antitumor activity against mouse B16 cells allografted in BDF1 mouse assessed as increase of median life span at 0.8 mg/kg, ip on day 1 to 9 measured up to 80 days relative to control", "type": "functional", "conditions": "route intraperitoneal", "procedure,_shortened": "as §2"}, "[14]": {"tested_on": "B16", "assay": "Antitumor activity against mouse B16 cells allografted in BDF1 mouse assessed as increase of median life span at 200 mg/kg, ip on day […] measured up to 80 days relative to control", "type": "functional", "conditions": "route intraperitoneal"}, "[15]": {"tested_on": "P388", "assay": "Antitumor activity against mouse P388 cells allografted in mouse assessed as disease cure at 400 mg/kg, ip on day 1 to 9 measured up to 60 days", "type": "functional, organism-based", "set-up": "dose 400 mg/kg", "procedure,_shortened": "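P388 ascitic leukemia cells given ip to BDF1 or CDF1 mice; ip dosing on days 1-9. Deaths followed for 60 days, cures expressed as survivors/total at 60 days.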"}, "[16]": {"tested_on": "B16", "assay": "Antitumor activity against mouse B16 cells allografted in BDF1 mouse assessed as increase of median life span at 400 mg/kg, ip on day 1 to 9 measured up to 80 days relative to control", "type": "functional", "conditions": "route intraperitoneal", "procedure,_shortened": "as §2"}, "[17]": {"tested_on": "B16", "assay": "Antitumor activity against mouse B16 cells allografted in BDF1 mouse assessed as disease cure at 400 mg/kg, ip on day 1 to 9 measured up to 80 days", "type": "functional, organism-based", "set-up": "dose 400 mg/kg", "procedure,_shortened": "as §3"}, "[18]": {"tested_on": "P388", "assay": "Antitumor activity against mouse P388 cells allografted in mouse assessed as increase of median life span at 400 mg/kg, ip on day 1 to 9 measured up to 60 days relative to control", "type": "functional", "conditions": "route intraperitoneal", "procedure,_shortened": "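BDF1 or CDF1 mice inoculated ip with ascitic P388 leukemia cells. Dosing ip on days 1-9. Deaths followed for 60 days; % increase in median life span over controls.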"}, "[19]": {"tested_on": "B16", "assay": "Antitumor activity against mouse B16 cells allografted in BDF1 mouse assessed as increase of median life span at 50 mg/kg, ip on day 1 to 9 measured up to 80 days relative to control", "type": "functional", "conditions": "route intraperitoneal", "procedure,_shortened": "as §2"}, "[20]": {"tested_on": "P388", "assay": "Antitumor activity against mouse P388 cells allografted in mouse assessed as disease cure at 300 mg/kg, ip on day 1, 5 and 9 measured up to 60 days", "type": "functional, organism-based", "set-up": "dose 300 mg/kg", "procedure,_shortened": "as §4"}, "[21]": {"tested_on": "P388", "assay": "Antitumor activity against mouse P388 cells allografted in mouse assessed as increase of median life span at 300 mg/kg, ip on day 1, 5 and 9 measured up to 60 days relative to control", "type": "functional", "conditions": "route intraperitoneal", "procedure,_shortened": "as §1"}, "[22]": {"tested_on": "B16", "assay": "Antitumor activity against mouse B16 cells allografted in BDF1 mouse assessed as increase of median life span at 6.2 mg/kg, ip on day 1 to 9 measured up to 80 days relative to control", "type": "functional", "conditions": "route intraperitoneal", "procedure,_shortened": "as §2"}, "[23]": {"tested_on": "P388", "assay": "Antitumor activity against mouse P388 cells allografted in mouse assessed as increase of median life span at 25 mg/kg, ip on day 1, 5 and 9 measured up to 60 days relative to control", "type": "functional", "conditions": "route intraperitoneal", "procedure,_shortened": "as §1"}, "[24]": {"tested_on": "P388", "assay": "Antitumor activity against mouse P388 cells allografted in mouse assessed as disease cure at 25 mg/kg, ip on day 1, 5 and 9 measured up to 60 days", "type": "functional, organism-based", "set-up": "dose 25 mg/kg", "procedure,_shortened": "as §4"}, "[25]": {"tested_on": "B16", "assay": "Antitumor activity against mouse B16 cells allografted in BDF1 mouse assessed as disease cure at 6.2 mg/kg, ip on day 1 to 9 measured up to 80 days", "type": "functional, organism-based", "set-up": "dose 6.2 mg/kg", "procedure,_shortened": "as §3"}},
  "note": "Active and inactive are the calls of the source.",
  "data": [
    {"smiles": "O=C1c2c(O)ccc(O)c2C(=O)c2c(NCCCNCCO)ccc(NCCCNCCO)c21", "values": [
      {"measurement": "ILS at 50 mg/kg", "setting": "[1]", "result": 191, "unit": "%"},
      {"measurement": "ILS at 25 mg/kg", "setting": "[2]", "result": 100, "unit": "%"},
      {"measurement": "Activity", "setting": "[3]", "result": "inactive"}
    ]},
    {"smiles": "CN(C)CCNc1ccc(NCCN(C)C)c2c1C(=O)c1ccc(C(=O)O)cc1C2=O", "values": [
      {"measurement": "Activity", "setting": "[4]", "result": "inactive"},
      {"measurement": "ILS at 250 mg/kg", "setting": "[5]", "result": 0, "unit": "%"}
    ]},
    {"smiles": "O=C1c2ccccc2C(=O)c2c(NCCc3ccccn3)ccc(NCCc3ccccn3)c21", "values": [
      {"measurement": "Activity", "setting": "[4]", "result": "inactive"},
      {"measurement": "ILS at 250 mg/kg", "setting": "[5]", "result": 0, "unit": "%"}
    ]},
    {"smiles": "O=C1c2c(O)ccc(O)c2C(=O)c2c(NCCNCCN3CCOCC3)ccc(NCCNCCN3CCOCC3)c21", "values": [
      {"measurement": "ILS at 100 mg/kg", "setting": "[6]", "result": 233, "unit": "%"},
      {"measurement": "ILS at 200 mg/kg", "setting": "[7]", "result": 136, "unit": "%"}
    ]},
    {"smiles": "COc1cccc2c1C(=O)c1c(O)c3c(c(O)c1C2=O)C[C@@](O)(C(=O)CO)C[C@@H]3O[C@H]1C[C@H](N)[C@H](O)[C@H](C)O1", "note": "[DOXORUBICIN]", "values": [
      {"measurement": "MTD", "setting": "[8]", "result": 13.1, "unit": "mg/kg"},
      {"measurement": "MTD at 96 h", "setting": "[9]", "result": 2.7, "unit": "mg/kg"},
      {"measurement": "ILS at 5 mg/kg", "setting": "[10]", "result": 159, "unit": "%"},
      {"measurement": "minimal effective dose", "setting": "[11]", "result": 0.35, "unit": "mg/kg"},
      {"measurement": "minimal effective dose", "setting": "[12]", "result": 0.14, "unit": "mg/kg"},
      {"measurement": "ILS at 0.8 mg/kg", "setting": "[13]", "result": 275, "unit": "%"}
    ]},
    {"smiles": "O=C1c2c(O)ccc(O)c2C(=O)c2c(NCCN(CCO)CCO)ccc(NCCN(CCO)CCO)c21", "values": [
      {"measurement": "ILS at 200 mg/kg", "setting": "[14]", "result": 212, "unit": "%"},
      {"measurement": "ILS at 200 mg/kg", "setting": "[7]", "result": 306, "unit": "%"}
    ]},
    {"smiles": "O=C1c2ccccc2C(=O)c2c(NCCN3CCOCC3)ccc(NCCN3CCOCC3)c21", "values": [
      {"measurement": "Activity", "setting": "[15]", "result": "inactive"},
      {"measurement": "ILS at 400 mg/kg", "setting": "[16]", "result": 33, "unit": "%"},
      {"measurement": "Activity", "setting": "[17]", "result": "inactive"},
      {"measurement": "ILS at 400 mg/kg", "setting": "[18]", "result": 119, "unit": "%"}
    ]},
    {"smiles": "CN(C)CCCCNc1ccc(NCCCCN(C)C)c2c1C(=O)c1ccccc1C2=O", "values": [
      {"measurement": "Activity", "setting": "[4]", "result": "inactive"},
      {"measurement": "ILS at 250 mg/kg", "setting": "[5]", "result": 0, "unit": "%"}
    ]},
    {"smiles": "O=C1c2ccccc2C(=O)c2c(NCCN(CCO)CCO)ccc(NCCN(CCO)CCO)c21", "values": [
      {"measurement": "ILS at 50 mg/kg", "setting": "[19]", "result": 88, "unit": "%"},
      {"measurement": "Activity", "setting": "[20]", "result": "inactive"},
      {"measurement": "ILS at 300 mg/kg", "setting": "[21]", "result": 73, "unit": "%"}
    ]},
    {"smiles": "NCCCNc1ccc(NCCCN)c2c1C(=O)c1c(O)ccc(O)c1C2=O", "values": [
      {"measurement": "ILS at 6.2 mg/kg", "setting": "[22]", "result": 87, "unit": "%"},
      {"measurement": "ILS at 25 mg/kg", "setting": "[23]", "result": 83, "unit": "%"},
      {"measurement": "Activity", "setting": "[24]", "result": "inactive"},
      {"measurement": "Activity", "setting": "[25]", "result": "inactive"}
    ]}
  ]
}
